Assay results pooled from the literature.
Lines come from different studies, so protocols differ.
Target: Mitogen-activated protein kinase kinase kinase kinase 5 (MAP4K5, Homo sapiens, UniProt Q9Y4K4)

Cc1cc(C)c(-n2ccn3nc(-c4cccnc4)cc23)cc1NC(=O)c1cc(C#N)cc(S(F)(F)(F)(F)F)c1 has a remaining binding of 83.4% (cell-free assay; competition with immobilised ligand; 0.1 µM).
With CN1CC(Oc2cnc(C#N)cc2-c2ccn3nc(NC(=O)C4CC4)cc3c2)C1 the inhibition was 4% (enzyme activity; inhibitor; 1 µM).
c1ccc(N2CCN(Cc3nc4ccccc4[nH]3)CC2)nc1 gave a remaining binding of 100% (binding; competition with immobilised ligand; 1 µM).
COc1cc(Cl)c(C(=O)N[C@@H](CN[C@H]2CC[C@@H](N)CC2)Cc2ccc(C#N)cc2)cc1-c1ccc(CN[C@H](C)c2ccc(C)cc2)o1 has a remaining activity of 113% (enzyme activity; inhibitor; 1 µM).
O=C1Nc2ccc(Cl)cc2C1=Cc1cc(Cl)c(O)c(Cl)c1 gave a remaining signal of 75.9% (cell-free assay; 0.5 µM).
For COc1ccnn2ncc(-c3ccnc(N(C)C)n3)c12, the remaining binding was 100% (binding; 1 µM).
With CO[C@@H](C)c1c(Nc2ccc([C@H](N(C)C(=O)C3CCS(=O)(=O)CC3)C(F)(F)F)cc2)cnc2cc(Cl)nn12 the remaining binding was 88% (cell-free assay; competition with immobilised ligand; 1 µM).
With CC(C)(C)c1nc2c(s1)c1nc(N)ncc1c1ccc(NS(=O)(=O)c3c(F)cccc3F)c(F)c12 the remaining activity was 87% (enzyme activity; inhibitor; radiometric; 1 µM).
The remaining binding of COCCOc1nc(-c2ccc(Cl)nc2)nc2c1CN(C(=O)c1ncn3ccccc13)CC2 is reported as 91% (cell-free assay; competition with immobilised ligand; 0.1 µM).
With FC(F)(F)Oc1cccc(-c2cnc3ccc(-c4ccncc4)nn23)c1 the activity vs control was 110% (enzyme activity; inhibitor; radiometric; 1 µM).
With CNC(=O)c1cc2c(Oc3ccc(NC(=O)C4(C(=O)Nc5ccc(F)cc5)CC4)cc3)ccnc2cc1OC the inhibition was 89% (enzyme activity; inhibitor; radiometric; 1 µM).
N#CCCc1ccc2c(c1)-c1[nH]c3ccc([N+](=O)[O-])cc3c1CC(=O)N2 has a remaining signal of 7.61% (cell-free assay; 0.5 µM).
The remaining activity of O=C(Nc1cnn(-c2csc(C(=O)NC3COC3)c2)c1)Nc1ccccc1Cl is reported as 99.1% (enzyme activity; inhibitor; 5 µM).
CCCOc1ccc([C@@H]2[C@@H](C(=O)O)[C@H](c3ccc4c(c3)OCO4)CN2CC(=O)Nc2c(CC)cccc2CC)cc1 gave a remaining binding of 95% (cell-free assay; competition with immobilised ligand; 1 µM).
COc1cc(/C=C/C(=O)CC(=O)/C=C/c2ccc(O)c(OC)c2)ccc1O has an activity vs control of 87% (enzyme activity; inhibitor; 1 µM).
The remaining signal of COc1ccc(COc2ccc(Cc3cnc(N)nc3N)cc2OC)cc1 is reported as 97.4% (cell-free assay; 0.5 µM).
With CC(C)(O)[C@H]1CC[C@H](Nc2ccc3ncc(-c4cccc(C(F)(F)F)c4)n3n2)CC1 the remaining activity was 83.2% (enzyme activity; inhibitor; 1 µM).
Cc1ccc(C(=O)NCc2ccsc2)cc1C#Cc1cn(C(C)C)c2ncnc(N)c12 has an activity vs control of 7% (enzyme activity; inhibitor; 1 µM).
COc1cc2ncnc(Nc3ccc(Oc4ccccc4)cc3C)c2cc1OC has an inhibition of 38% (enzyme activity; inhibitor; 1 µM).
